Published values of several laboratories.
Protocols differ between the studies behind these lines.
Target: Ephrin type-B receptor 6 (EPHB6, Homo sapiens, UniProt O15197)
Sequence (O15197 32-1021, as in one of the studies): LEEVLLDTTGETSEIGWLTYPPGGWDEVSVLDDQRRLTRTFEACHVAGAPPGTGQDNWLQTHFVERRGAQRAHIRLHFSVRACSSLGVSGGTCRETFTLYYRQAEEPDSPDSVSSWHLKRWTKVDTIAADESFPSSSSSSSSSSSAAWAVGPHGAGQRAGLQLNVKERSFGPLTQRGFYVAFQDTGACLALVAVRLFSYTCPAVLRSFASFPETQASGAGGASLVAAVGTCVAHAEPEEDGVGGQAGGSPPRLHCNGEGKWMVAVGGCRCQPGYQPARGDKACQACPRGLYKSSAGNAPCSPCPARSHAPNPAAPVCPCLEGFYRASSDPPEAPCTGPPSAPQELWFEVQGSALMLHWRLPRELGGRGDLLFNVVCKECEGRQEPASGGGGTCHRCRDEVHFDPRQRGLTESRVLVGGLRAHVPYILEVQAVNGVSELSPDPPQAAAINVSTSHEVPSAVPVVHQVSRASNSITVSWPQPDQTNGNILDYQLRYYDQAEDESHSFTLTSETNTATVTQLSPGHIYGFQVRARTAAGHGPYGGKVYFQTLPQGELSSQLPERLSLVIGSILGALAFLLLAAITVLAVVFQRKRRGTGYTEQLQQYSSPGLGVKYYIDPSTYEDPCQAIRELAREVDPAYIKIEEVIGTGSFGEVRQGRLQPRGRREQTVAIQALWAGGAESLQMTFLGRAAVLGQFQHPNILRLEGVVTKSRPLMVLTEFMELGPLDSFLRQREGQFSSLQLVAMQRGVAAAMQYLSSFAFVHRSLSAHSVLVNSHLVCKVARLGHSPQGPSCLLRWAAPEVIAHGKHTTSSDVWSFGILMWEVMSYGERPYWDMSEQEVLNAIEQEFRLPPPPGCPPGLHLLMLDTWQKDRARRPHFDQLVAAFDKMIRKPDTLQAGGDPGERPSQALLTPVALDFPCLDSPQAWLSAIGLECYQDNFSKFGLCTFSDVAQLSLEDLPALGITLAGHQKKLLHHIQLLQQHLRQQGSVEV

SMILES | read-out | technique | concentration | remaining binding [%]
N[C@@H]1CCN(c2nccc(-c3cnn4ncccc34)n2)C1 | binding | – | 1 µM | 52
O=C(NCCCN1CCOCC1)c1ccc(Nc2ncc(Cl)c(-c3ccc(Cl)s3)n2)cc1 | binding | competition with immobilised ligand | 1 µM | 13
FC(F)(F)Oc1cccc(-c2cnc3ccc(-c4ccncc4)nn23)c1 | cell-free assay | competition with immobilised ligand | 5 µM | 9.3
CC1CCCN1c1nccc(-c2cnn3ncccc23)n1 (stereo not shown) | binding | – | 1 µM | 82
C[C@@H](c1ccc(-n2cnc3c(N)ncnc32)cc1)N1CCc2nn(C)c(Cc3ccccc3)c2C1=O | binding | competition with immobilised ligand | 0.1 µM | 51
COc1ncc2cc3ccccc3nc2c1C#N | cell-free assay | competition with immobilised ligand | 5 µM | 73
O=C(Nc1cccnn1)N1CCC(=Cc2cccc(Oc3ccc(C(F)(F)F)cn3)c2)CC1 | cell-free assay | competition with immobilised ligand | 1 µM | 100
Cc1cnn2ncc(-c3ccnc(N(C)C)n3)c2c1 | binding | – | 1 µM | 80
O=C(c1ccc(Nc2nccc(-c3cc4ccccc4s3)n2)cc1)N1CCC(N2CCCC2)CC1 | binding | competition with immobilised ligand | 1 µM | 2.5
Cc1c[nH]c2nccc(Oc3c(F)cc(Nc4cc(Cl)nc(N)n4)cc3F)c12 | cell-free assay | competition with immobilised ligand | 0.1 µM | 96
CNC(=O)[C@@H]1CC[C@@H](n2c(-c3ccc4cnccc4c3)nc3ccc(C(=O)NCc4cccc(C(N)=O)c4)cc32)C1 | binding | competition with immobilised ligand | 1 µM | 100
C[C@@]1(Cc2ccc(C#N)cc2)C(=O)N(c2cc(Cl)cc(Cl)c2)c2ncc(C(=O)NC3(c4nc(C5CCC5)no4)CC3)n21 | cell-free assay | competition with immobilised ligand | 1 µM | 100
C[C@@H]1CCN(c2nccc(-c3cnn4ncccc34)n2)C1 | binding | – | 1 µM | 93
O=C(c1ccc(Nc2ncc(Cl)c(-c3cc4ccccc4s3)n2)cc1)N1CCC(N2CCCC2)CC1 | binding | competition with immobilised ligand | 1 µM | 3.9
CS(=O)(=O)N1CCCC(NC(=O)[C@H](CCC2CCCCC2)NC(=O)c2ccc(CNC(=O)c3cnc4ccccn34)cc2)C1 (stereo partly shown) | cell-free assay | competition with immobilised ligand | 0.1 µM | 98
COc1cnc(Nc2cccc(S(N)(=O)=O)c2)nc1N1CCN(c2ccccc2)CC1 | binding | competition with immobilised ligand | 1 µM | 95
CC(=O)N1CCC(c2ccc(C(=O)NC3=NCCN3)cc2C(F)(F)F)CC1 | cell-free assay | competition with immobilised ligand | 1 µM | 100
CN(C)c1nccc(-c2cnc3ncccn23)n1 | binding | – | 1 µM | 45
O=C(NC[C@@H]1[C@H]2CN(C(=O)OCc3cc(C(F)(F)F)cc(C(F)(F)F)c3)C[C@@H]12)c1ccc2[nH]nnc2c1 | cell-free assay | competition with immobilised ligand | 1 µM | 100
O=C(NCC1CCOCC1)c1n[nH]cc1NC(=O)c1c(F)cccc1F | binding | competition with immobilised ligand | 1 µM | 91
C[C@@H]1CN(c2cc(-c3n[nH]c4ccc(OC5(C)CC5)cc34)ncn2)C[C@H](C)O1 | cell-free assay | competition with immobilised ligand | 0.1 µM | 91
c1cnn2ncc(-c3ccnc(N4CCC45COC5)n3)c2c1 | binding | – | 1 µM | 63
